Laboratory results reported in PMC9069315 (Acta Pharmaceutica Sinica. B, 2021).
Positions count from the first letter of the chain named. Where “and” joins values, the source holds several entries; their conditions need not be identical. Identical values can stand only once.

Key:
σ2 receptors [1] = molecular target: T1, σ2 receptors (Mus musculus, UniProt Q8VD00); experiment: Blocking experiments in male ICR mice; assay type: in vivo; details: 30 min p.i.
T1 sequence (Q8VD00 1-176): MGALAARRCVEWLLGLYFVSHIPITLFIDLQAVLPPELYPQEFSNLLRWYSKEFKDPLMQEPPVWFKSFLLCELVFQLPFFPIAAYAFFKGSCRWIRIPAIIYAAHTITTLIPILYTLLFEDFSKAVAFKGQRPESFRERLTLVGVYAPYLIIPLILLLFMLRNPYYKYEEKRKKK
Procedure, shortened: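 Male ICR mice (20 ± 2 g, 4–5 weeks) were pre-dosed 5 min before about 280 kBq of radiotracer, with either unlabeled compound (0.1 mL, 3 μmol/kg) or CM398 (0.1 mL; 3, 5, 10 or 20 μmol/kg). Tissues were taken at 30 min p.i. Brain uptake (% ID/g) and brain-to-blood ratio were compared with unblocked controls.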

P-glycoprotein (P-gp) = P-glycoprotein (P-gp) (Mus musculus, UniProt P21447); experiment: Effect of P-gp on brain uptake; assay type: in vivo; details: male ICR mice
Procedure, shortened: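 Male ICR mice (20 ± 2 g, 4–5 weeks) were given the P-gp inhibitor cyclosporine A 60 min before the radioligand. Radioactivity in brain and blood was measured and the brain-to-blood ratio derived, n = 5–8 per group, means ± SD. Groups were compared by independent two-tailed Student's t test.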

σ2 receptor [2] = molecular target: T2, σ2 receptor (Rattus norvegicus, UniProt Q5U3Y7); experiment: Micro-PET/CT imaging in Sprague-Dawley rats; assay type: in vivo; details: SD rats, CM398 10 μmol/kg 5 min before tracer, after 30 min
T2 sequence (Q5U3Y7 1-176): T1 sequence (Q8VD00 1-176) with L4V, A5T, L26M, V33L, L71F, A105V, L118I, V127I, S136N, Y169F
Procedure, shortened: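 Male SD rats (200 ± 10 g, 6–7 weeks) were injected intravenously with radiotracer, and a dynamic 120-min micro-PET/CT scan followed. Scans were run at baseline or with CM398 (10 μmol/kg) blocking. Whole-brain and regional time–activity curves were expressed as SUV, n = 3 per condition for whole brain; images were summed over 30–45 min.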

[3] = In vivo metabolic stability in ICR mice; design: species or system mouse; details: 30 min after injection, radio-HPLC
Procedure, shortened: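 ICR mice were injected with radiotracer (0.2 mL, 33.3 MBq). Brain and pancreas were dissected at 30 min, processed, and analysed by radio-HPLC for the intact-tracer fraction versus radioactive metabolites.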

[4] = Biodistribution in male ICR mice; assay type: in vivo, mouse; details: i.v.
Procedure, shortened: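 Male ICR mice (20 ± 2 g, 4–5 weeks) received the radiotracer, and tissues were sampled at the listed times after injection. Uptake is given as percentage of injected dose per gram of tissue (% ID/g), as means ± SD, n = 5.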

σ2 receptor [5] = molecular target: T2, σ2 receptor; details: cited from earlier work
σ2 receptors [6] = molecular target: T1, σ2 receptors; experiment: Ex vivo autoradiography in mouse brain; details: baseline, 30 min p.i., male ICR mice
[7] = In vitro stability in saline and mouse serum; assay type: in vitro ADME; details: 2 h
[8] = CM398 5 μmol/kg 5 min before tracer
[9] = unlabeled compound 3 μmol/kg 5 min before tracer
[10] = cyclosporine A 60 min before tracer, 2 min p.i., P < 0.05

Sequence of P-glycoprotein (P-gp) (P21447 whole entry): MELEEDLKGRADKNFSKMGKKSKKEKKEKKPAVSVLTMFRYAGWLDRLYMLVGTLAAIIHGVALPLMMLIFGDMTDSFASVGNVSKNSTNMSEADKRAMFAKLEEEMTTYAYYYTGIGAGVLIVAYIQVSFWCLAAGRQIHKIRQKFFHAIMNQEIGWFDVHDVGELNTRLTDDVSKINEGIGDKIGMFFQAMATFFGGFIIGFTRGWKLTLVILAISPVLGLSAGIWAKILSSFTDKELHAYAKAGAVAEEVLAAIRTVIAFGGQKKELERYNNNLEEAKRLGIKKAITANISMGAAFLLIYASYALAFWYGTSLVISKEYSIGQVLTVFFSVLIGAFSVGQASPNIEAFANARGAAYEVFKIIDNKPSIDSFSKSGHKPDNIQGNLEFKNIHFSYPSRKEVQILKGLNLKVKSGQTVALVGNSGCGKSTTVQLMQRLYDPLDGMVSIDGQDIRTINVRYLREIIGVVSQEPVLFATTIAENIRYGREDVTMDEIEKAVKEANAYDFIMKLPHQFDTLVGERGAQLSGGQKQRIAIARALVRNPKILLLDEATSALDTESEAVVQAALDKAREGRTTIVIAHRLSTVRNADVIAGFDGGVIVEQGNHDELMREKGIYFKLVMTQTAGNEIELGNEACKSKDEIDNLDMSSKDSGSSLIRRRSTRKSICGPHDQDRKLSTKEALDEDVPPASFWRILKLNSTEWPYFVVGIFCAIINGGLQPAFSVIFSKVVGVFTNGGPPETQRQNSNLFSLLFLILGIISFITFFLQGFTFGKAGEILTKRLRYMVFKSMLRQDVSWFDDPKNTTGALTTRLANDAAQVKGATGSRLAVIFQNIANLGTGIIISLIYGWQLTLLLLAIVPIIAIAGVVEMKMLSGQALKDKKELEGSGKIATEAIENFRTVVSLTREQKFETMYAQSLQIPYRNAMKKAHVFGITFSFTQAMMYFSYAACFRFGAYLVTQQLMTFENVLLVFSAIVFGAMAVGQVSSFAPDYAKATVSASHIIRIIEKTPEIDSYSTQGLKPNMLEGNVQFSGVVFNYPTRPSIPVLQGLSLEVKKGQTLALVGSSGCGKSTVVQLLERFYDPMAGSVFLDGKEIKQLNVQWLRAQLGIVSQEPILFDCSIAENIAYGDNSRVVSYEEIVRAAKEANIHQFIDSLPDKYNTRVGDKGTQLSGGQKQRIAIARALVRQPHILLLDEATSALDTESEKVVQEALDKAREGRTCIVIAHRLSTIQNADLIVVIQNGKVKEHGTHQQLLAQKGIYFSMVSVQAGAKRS

With `COc1cc2c(cc1OC)CN(CCCCn1ccc3c(OCC[18F])cccc31)C2` [[^18F]9, 1-(4-(5,6-dimethoxyisoindolin-2-yl)butyl)-4-(2-[^18F]fluoroethoxy)-1H-indole] the “Blocking effect of CM398 (5 μmol/kg), Brain” value (σ2 receptors [1]; [8]) was 39%, the “Blocking effect of CM398 (5 μmol/kg), Brain/Blood” value (σ2 receptors [1]; [8]) was 75% and the “Self-blocking effect, Brain” value (σ2 receptors [1]; [9]) was 58%. For the same compound, the “Self-blocking effect, Brain/Blood” value (σ2 receptors [1]; [9]) was 90%, the P-gp substrate (P-glycoprotein (P-gp); cyclosporine A 50 mg/kg 60 min before tracer, 50 mg/kg) was “moderate P-gp substrates and moderate P-gp substrate and Yes” and the “Increase in brain-to-blood ratio with cyclosporine A” value (P-glycoprotein (P-gp); [10]) was 35%. The “Increase in initial brain uptake with cyclosporine A” value (P-glycoprotein (P-gp); [10]) was 49%, the “Change in blood uptake with cyclosporine A” value (P-glycoprotein (P-gp); cyclosporine A 60 min before tracer, 2 min p.i., P > 0.05) was “slight increase without significance” and the “Reduction of radiotracer accumulation in the whole-brain (micro-PET)” value (σ2 receptor [2]) was greater than 60%. The “Parent compound fraction of radioactivity in brain” value [3] was no less than 95%, the “Parent compound fraction of radioactivity in pancreas” value ([3]; n = 3) was roughly 10% and the Blood uptake ([4]; 2 min p.i.) was 2.39 ± 0.36 % ID/g. For the same compound, the Bone uptake ([4]; 2 min p.i.) was 2.59 ± 0.66 % ID/g, the Brain uptake ([4]; 2 min p.i.) was 4.44 ± 0.59 % ID/g and the Brain/Blood ratio ([4]; 2 min p.i.) was 1.87 ± 0.13. It also gave a Heart uptake ([4]; 2 min p.i.) of 21.57 ± 1.58 % ID/g, a Kidney uptake ([4]; 2 min p.i.) of 18.89 ± 2.48 % ID/g and a Liver uptake ([4]; 2 min p.i.) of 3.24 ± 0.67 % ID/g. It also gave a Lung uptake ([4]; 2 min p.i.) of 108.47 ± 20.11 % ID/g, a Muscle uptake ([4]; 2 min p.i.) of 4.38 ± 0.99 % ID/g and a Pancreas uptake ([4]; 2 min p.i.) of 8.74 ± 0.29 % ID/g. For the same compound, the Small intestine uptake ([4]; 2 min p.i.) was 6.21 ± 0.81 % ID/organ, the Spleen uptake ([4]; 2 min p.i.) was 5.01 ± 1.80 % ID/g and the Stomach uptake ([4]; 2 min p.i.) was 1.21 ± 0.14 % ID/organ. It also gave a Blood uptake ([4]; 15 min p.i.) of 0.70 ± 0.08 % ID/g, a Bone uptake ([4]; 15 min p.i.) of 3.02 ± 0.45 % ID/g and a Brain uptake ([4]; 15 min p.i.) of 4.95 ± 0.36 % ID/g. The Brain/Blood ratio ([4]; 15 min p.i.) was 7.2 and 7.21 ± 1.36, the Heart uptake ([4]; 15 min p.i.) was 11.23 ± 0.91 % ID/g and the Kidney uptake ([4]; 15 min p.i.) was 18.40 ± 2.45 % ID/g. It also gave a Liver uptake ([4]; 15 min p.i.) of 6.13 ± 0.94 % ID/g, a Lung uptake ([4]; 15 min p.i.) of 36.37 ± 6.47 % ID/g and a Muscle uptake ([4]; 15 min p.i.) of 3.74 ± 0.33 % ID/g. It also gave a Pancreas uptake ([4]; 15 min p.i.) of 12.75 ± 2.12 % ID/g, a Small intestine uptake ([4]; 15 min p.i.) of 7.27 ± 0.88 % ID/organ and a Spleen uptake ([4]; 15 min p.i.) of 7.51 ± 1.17 % ID/g. The Stomach uptake ([4]; 15 min p.i.) was 1.52 ± 0.19 % ID/organ, the Blood uptake ([4]; 30 min p.i.) was 0.48 ± 0.08 % ID/g and the Bone uptake ([4]; 30 min p.i.) was 4.50 ± 0.38 % ID/g. For the same compound, the Brain uptake ([4]; 30 min p.i.) was 5.04 ± 0.67 % ID/g, the Brain/Blood ratio ([4]; 30 min p.i.) was 10.6 and 10.57 ± 1.86 and 10.57 and the Heart uptake ([4]; 30 min p.i.) was 7.55 ± 1.30 % ID/g. It also gave a Kidney uptake ([4]; 30 min p.i.) of 20.61 ± 1.80 % ID/g, a Liver uptake ([4]; 30 min p.i.) of 8.69 ± 0.44 % ID/g and a Lung uptake ([4]; 30 min p.i.) of 17.93 ± 2.42 % ID/g. For the same compound, the Muscle uptake ([4]; 30 min p.i.) was 3.90 ± 0.23 % ID/g, the Pancreas uptake ([4]; 30 min p.i.) was 18.93 ± 2.95 % ID/g and the Small intestine uptake ([4]; 30 min p.i.) was 10.80 ± 0.36 % ID/organ. The Spleen uptake ([4]; 30 min p.i.) was 9.93 ± 1.43 % ID/g, the Stomach uptake ([4]; 30 min p.i.) was 1.54 ± 0.20 % ID/organ and the Blood uptake ([4]; 60 min p.i.) was 0.42 ± 0.05 % ID/g. The Bone uptake ([4]; 60 min p.i.) was 4.64 ± 1.57 % ID/g, the Brain uptake ([4]; 60 min p.i.) was 4.43 ± 0.39 % ID/g and the Brain/Blood ratio ([4]; 60 min p.i.) was 10.6 and 10.56 ± 0.83. The Heart uptake ([4]; 60 min p.i.) was 3.49 ± 0.62 % ID/g, the Kidney uptake ([4]; 60 min p.i.) was 17.40 ± 3.97 % ID/g and the Liver uptake ([4]; 60 min p.i.) was 10.97 ± 0.95 % ID/g. For the same compound, the Lung uptake ([4]; 60 min p.i.) was 9.95 ± 1.62 % ID/g, the Muscle uptake ([4]; 60 min p.i.) was 3.01 ± 0.51 % ID/g and the Pancreas uptake ([4]; 60 min p.i.) was 22.66 ± 3.36 % ID/g. It also gave a Small intestine uptake ([4]; 60 min p.i.) of 10.73 ± 1.27 % ID/organ, a Spleen uptake ([4]; 60 min p.i.) of 11.35 ± 2.85 % ID/g and a Stomach uptake ([4]; 60 min p.i.) of 1.39 ± 0.27 % ID/organ. For the same compound, the Blood uptake ([4]; 120 min p.i.) was 0.42 ± 0.03 % ID/g, the Bone uptake ([4]; 120 min p.i.) was 5.57 ± 0.53 % ID/g and the Brain uptake ([4]; 120 min p.i.) was 3.41 ± 0.13 % ID/g. For the same compound, the Brain/Blood ratio ([4]; 120 min p.i.) was 8.11 ± 0.37, the Heart uptake ([4]; 120 min p.i.) was 2.76 ± 0.41 % ID/g and the Kidney uptake ([4]; 120 min p.i.) was 12.36 ± 0.81 % ID/g. For the same compound, the Liver uptake ([4]; 120 min p.i.) was 11.9 ± 1.52 % ID/g, the Lung uptake ([4]; 120 min p.i.) was 7.53 ± 1.07 % ID/g and the Muscle uptake ([4]; 120 min p.i.) was 3.01 ± 0.27 % ID/g. The Pancreas uptake ([4]; 120 min p.i.) was 24.21 ± 1.57 % ID/g, the Small intestine uptake ([4]; 120 min p.i.) was 10.88 ± 0.38 % ID/organ and the Spleen uptake ([4]; 120 min p.i.) was 10.51 ± 0.37 % ID/g. For the same compound, the Stomach uptake ([4]; 120 min p.i.) was 1.22 ± 0.13 % ID/organ, the Ki (σ2 receptor [5]; read-out: Ki (σ2)) was 1.79 ± 0.86 nM and the “Ki (σ1)/Ki (σ2)” value (σ2 receptor [5]; subtype selectivity) was 207. For the same compound, the “Radioactivity distribution in the mouse brain (ex vivo autoradiography)” value (σ2 receptors [6]) was “widely and heterogeneously distributed”, the “RCP after incubation (in vitro stability)” value ([7]; mouse serum, 37 °C) was greater than 99% and the “RCP after incubation (in vitro stability)” value ([7]; saline, ambient temperature) was greater than 99%.
